# Test results published in ChEMBL document CHEMBL1138555, “N-acylated and N,N'-diacylated imidazolidine-2-thione derivatives and N,N'-diacylated tetrahydropyrimidine-2(1H)-thione analogues: synthesis and antiproliferative activity” (Eur J Med Chem, 2009).
# Assays:
# MT4 = test: Antiproliferative activity against human MT4 cells assessed as reduction of growth by MTT assay; type: functional, cell-based
# Summary of the method: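 MT-4 lymphoblastoid T cells (ATCC) in RPMI 1640 with 10% FCS, penicillin/streptomycin, checked for mycoplasma. 1 × 10⁴ mock-infected cells per well with serial dilutions from a 100 mM DMSO stock. Incubated 4 days at 37 °C, viable cells counted by MTT. IC50 versus untreated controls by linear regression. Mean of three separate experiments.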
# CCRF-CEM = test: Growth inhibition of human CCRF-CEM cells after 48 hrs by sulforhodamine B assay; type: functional
# Summary of the method: (§1)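 NCI screen panel. Five 10-fold concentrations from 10^-4 to 10^-8 M. Exposure for the last 48 h of a 72 h incubation. Growth estimated by sulforhodamine B protein assay. GI50 is the concentration giving 50% growth inhibition. Where that level was not reached or was exceeded, the value is given as above or below the highest or lowest concentration tested.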
# K562 = test: Growth inhibition of human K562 cells after 48 hrs by sulforhodamine B assay; type: functional; details: K562, 48 h; summary of the method: as §1
# MOLT-4 = test: Growth inhibition of human MOLT4 cells after 48 hrs by sulforhodamine B assay; type: functional; details: MOLT-4, 48 h; summary of the method: as §1
# A549 = test: Growth inhibition of human A549 cells after 48 hrs by sulforhodamine B assay; type: functional; details: A549, 48 h; summary of the method: as §1
# EKVX = test: Growth inhibition of human EKVX cells after 48 hrs by sulforhodamine B assay; type: functional; summary of the method: as §1
# HOP-62 = test: Growth inhibition of human HOP62 cells after 48 hrs by sulforhodamine B assay; type: functional; details: HOP-62, 48 h; summary of the method: as §1
# HOP-92 = test: Growth inhibition of human HOP92 cells after 48 hrs by sulforhodamine B assay; type: functional; details: HOP-92, 48 h; summary of the method: as §1
# NCI-H226 = test: Growth inhibition of human NCI-H226 cells after 48 hrs by sulforhodamine B assay; type: functional; details: NCI-H226, 48 h; summary of the method: as §1
# NCI-H322M = test: Growth inhibition of human NCI-H322M cells after 48 hrs by sulforhodamine B assay; type: functional; summary of the method: as §1
# NCI-H460 = test: Growth inhibition of human NCI-H460 cells after 48 hrs by sulforhodamine B assay; type: functional; details: NCI-H460, 48 h; summary of the method: as §1
# COLO 205 = test: Growth inhibition of human COLO205 cells after 48 hrs by sulforhodamine B assay; type: functional; details: COLO 205, 48 h; summary of the method: as §1
# HCT-116 = test: Growth inhibition of human HCT116 cells after 48 hrs by sulforhodamine B assay; type: functional; details: HCT-116, 48 h; summary of the method: as §1
# HCT-15 = test: Growth inhibition of human HCT15 cells after 48 hrs by sulforhodamine B assay; type: functional; details: HCT-15, 48 h; summary of the method: as §1
# KM12 = test: Growth inhibition of human KM12 cells after 48 hrs by sulforhodamine B assay; type: functional; details: KM12, 48 h; summary of the method: as §1
# SW-620 = test: Growth inhibition of human SW620 cells after 48 hrs by sulforhodamine B assay; type: functional; details: SW-620, 48 h
# Summary of the method: (§2)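 NCI in vitro panel screen. Compounds tested at five 10-fold dilutions, 10^-4 to 10^-8 M. Cells in 96-well plates were exposed for the last 48 h of a 72 h incubation. Viability/growth was read by sulforhodamine B protein assay. GI50 is the concentration giving 50% growth inhibition. Values beyond the tested range are reported as greater or less than the maximum or minimum concentration.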
# SF-268 = test: Growth inhibition of human SF268 cells after 48 hrs by sulforhodamine B assay; type: functional; details: SF-268, 48 h; summary of the method: as §1
# SF-295 = test: Growth inhibition of human SF295 cells after 48 hrs by sulforhodamine B assay; type: functional; details: SF-295, 48 h; summary of the method: as §1
# SNB-75 = test: Growth inhibition of human SNB75 cells after 48 hrs by sulforhodamine B assay; type: functional; details: SNB-75, 48 h; summary of the method: as §2
# U-251 = test: Growth inhibition of human U251 cells after 48 hrs by sulforhodamine B assay; type: functional; details: U-251, 48 h; summary of the method: as §2
# LOX IMVI = test: Growth inhibition of human LOXIMVI cells after 48 hrs by sulforhodamine B assay; type: functional; summary of the method: as §1
# Malme-3M = test: Growth inhibition of human MALME-3M cells after 48 hrs by sulforhodamine B assay; type: functional; summary of the method: as §1
# M14 = test: Growth inhibition of human M14 cells after 48 hrs by sulforhodamine B assay; type: functional; details: M14, 48 h; summary of the method: as §1
# UACC-257 = test: Growth inhibition of human UACC257 cells after 48 hrs by sulforhodamine B assay; type: functional; details: UACC-257, 48 h; summary of the method: as §2
# UACC-62 = test: Growth inhibition of human UACC62 cells after 48 hrs by sulforhodamine B assay; type: functional; details: UACC-62, 48 h; summary of the method: as §2
# IGROV-1 = test: Growth inhibition of human IGROV1 cells after 48 hrs by sulforhodamine B assay; type: functional; details: IGROV-1, 48 h; summary of the method: as §1
# OVCAR-3 = test: Growth inhibition of human OVCAR-3 cells after 48 hrs by sulforhodamine B assay; type: functional; details: OVCAR-3, 48 h; summary of the method: as §1
# OVCAR-5 = test: Growth inhibition of human OVCAR5 cells after 48 hrs by sulforhodamine B assay; type: functional; details: OVCAR-5, 48 h; summary of the method: as §1
# SK-OV-3 = test: Growth inhibition of human SKOV3 cells after 48 hrs by sulforhodamine B assay; type: functional; details: SK-OV-3, 48 h; summary of the method: as §1
# 786-0 = test: Growth inhibition of human 786-0 cells after 48 hrs by sulforhodamine B assay; type: functional; details: 786-0, 48 h; summary of the method: as §1
# A498 = test: Growth inhibition of human A498 cells after 48 hrs by sulforhodamine B assay; type: functional; details: A498, 48 h; summary of the method: as §1
# CAKI-1 = test: Growth inhibition of human Caki1 cells after 48 hrs by sulforhodamine B assay; type: functional; details: CAKI-1, 48 h; summary of the method: as §1
# RXF 393 = test: Growth inhibition of human RXF393 cells after 48 hrs by sulforhodamine B assay; type: functional; details: RXF 393, 48 h; summary of the method: as §1
# SN12C = test: Growth inhibition of human SN12C cells after 48 hrs by sulforhodamine B assay; type: functional; summary of the method: as §2
# TK-10 = test: Growth inhibition of human TK10 cells after 48 hrs by sulforhodamine B assay; type: functional; details: TK-10, 48 h; summary of the method: as §2
# PC-3 = test: Growth inhibition of human PC3 cells after 48 hrs by sulforhodamine B assay; type: functional; details: PC-3, 48 h; summary of the method: as §1
# MCF7 = test: Growth inhibition of human MCF7 cells after 48 hrs by sulforhodamine B assay; type: functional; details: MCF7, 48 h; summary of the method: as §1
# NCI/ADR-RES = test: Growth inhibition of human NCI/ADR-RES cells after 48 hrs by sulforhodamine B assay; type: functional; summary of the method: as §1
# MDA-MB-231 = test: Growth inhibition of human MDA-MB-231 cells after 48 hrs by sulforhodamine B assay; type: functional; details: MDA-MB-231, 48 h; summary of the method: as §1
# MDA-MB-435 = test: Growth inhibition of human MDA-MB-435 cells after 48 hrs by sulforhodamine B assay; type: functional; details: MDA-MB-435, 48 h; summary of the method: as §1
# MDA-N = test: Growth inhibition of human MDA-N cells after 48 hrs by sulforhodamine B assay; type: functional
# Summary of the method: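 NCI screen panel. Five 10-fold concentrations from 10^-4 to 10^-8 M. Exposure for the last 48 h of a 72 h incubation. Growth estimated by sulforhodamine B protein assay. Where that level was not reached or was exceeded, the value is given as above or below the highest or lowest concentration tested.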
# T47D = test: Growth inhibition of human T47D cells after 48 hrs by sulforhodamine B assay; type: functional; summary of the method: as §2
smiles,measurement,setting,value
O=C(c1ccc(Cl)c(Cl)c1)N1CCN(C(=O)c2ccc(Cl)c(Cl)c2)C1=S,IC50,MT4,4.6 µM
same,GI50,CCRF-CEM,4.5 µM
same,GI50,K562,16.5 µM
same,GI50,MOLT-4,15.7 µM
same,GI50,A549,27.8 µM
same,GI50,EKVX,20.8 µM
same,GI50,HOP-62,17.6 µM
same,GI50,HOP-92,20 µM
same,GI50,NCI-H226,19 µM
same,GI50,NCI-H322M,19.8 µM
same,GI50,NCI-H460,22 µM
same,GI50,COLO 205,17.7 µM
same,GI50,HCT-116,18.1 µM
same,GI50,HCT-15,19.6 µM
same,GI50,KM12,16.1 µM
same,GI50,SW-620,21.3 µM
same,GI50,SF-268,16.8 µM
same,GI50,SF-295,18.5 µM
same,GI50,SNB-75,18.9 µM
same,GI50,U-251,16.4 µM
same,GI50,LOX IMVI,7.6 µM
same,GI50,Malme-3M,14.9 µM
same,GI50,M14,19.6 µM
same,GI50,UACC-257,17.3 µM
same,GI50,UACC-62,18.1 µM
same,GI50,IGROV-1,19.7 µM
same,GI50,OVCAR-3,17.1 µM
same,GI50,OVCAR-5,24.3 µM
same,GI50,SK-OV-3,18.2 µM
same,GI50,786-0,7.2 µM
same,GI50,A498,20.2 µM
same,GI50,CAKI-1,14 µM
same,GI50,RXF 393,17.8 µM
same,GI50,SN12C,18.3 µM
same,GI50,TK-10,18.5 µM
same,GI50,PC-3,16.7 µM
same,GI50,MCF7,5.6 µM
same,GI50,NCI/ADR-RES,34.4 µM
same,GI50,MDA-MB-231,18.8 µM
same,GI50,MDA-MB-435,15.4 µM
same,GI50,MDA-N,18.3 µM
same,GI50,T47D,17.5 µM
O=C(c1ccc(Cl)cc1Cl)N1CCN(C(=O)c2ccc(Cl)cc2Cl)C1=S,IC50,MT4,39 µM
same,GI50,CCRF-CEM,19.5 µM
same,GI50,K562,31.4 µM
same,GI50,MOLT-4,20.5 µM
same,GI50,A549,20.1 µM
same,GI50,EKVX,20.5 µM
same,GI50,HOP-62,23.1 µM
same,GI50,HOP-92,7.8 µM
same,GI50,NCI-H226,40.9 µM
same,GI50,NCI-H322M,18.1 µM
same,GI50,NCI-H460,35.4 µM
same,GI50,COLO 205,21 µM
same,GI50,HCT-116,23.5 µM
same,GI50,HCT-15,22.1 µM
same,GI50,KM12,15.3 µM
same,GI50,SW-620,28.2 µM
same,GI50,SF-268,24.5 µM
same,GI50,SF-295,22.9 µM
same,GI50,SNB-75,22.3 µM
same,GI50,U-251,17.8 µM
same,GI50,LOX IMVI,17.1 µM
same,GI50,Malme-3M,25.4 µM
same,GI50,M14,16.3 µM
same,GI50,UACC-257,28.2 µM
same,GI50,UACC-62,17.3 µM
same,GI50,IGROV-1,21 µM
same,GI50,OVCAR-3,19.7 µM
same,GI50,OVCAR-5,21.6 µM
same,GI50,SK-OV-3,22.8 µM
same,GI50,786-0,18.6 µM
same,GI50,A498,16.1 µM
same,GI50,CAKI-1,22.1 µM
same,GI50,RXF 393,18.5 µM
same,GI50,SN12C,18.1 µM
same,GI50,TK-10,36.3 µM
same,GI50,PC-3,22.7 µM
same,GI50,MCF7,18.3 µM
same,GI50,NCI/ADR-RES,24.8 µM
same,GI50,MDA-MB-231,19.1 µM
same,GI50,MDA-MB-435,16.4 µM
same,GI50,MDA-N,20 µM
same,GI50,T47D,19.5 µM
COc1cc(C(=O)N2CCN(C=O)C2=S)cc(OC)c1OC,IC50,MT4,13 µM
same,GI50,CCRF-CEM,18.3 µM
same,GI50,K562,30.8 µM
same,GI50,MOLT-4,29.4 µM
same,GI50,A549,33.2 µM
same,GI50,EKVX,31.8 µM
same,GI50,HOP-62,20 µM
same,GI50,HOP-92,9.3 µM
same,GI50,NCI-H226,35.9 µM
same,GI50,NCI-H322M,24.8 µM
same,GI50,NCI-H460,34 µM
same,GI50,COLO 205,20.2 µM
same,GI50,HCT-116,35.6 µM
same,GI50,HCT-15,25.6 µM
same,GI50,KM12,14.4 µM
same,GI50,SW-620,26.8 µM
same,GI50,SF-268,21.4 µM
same,GI50,SF-295,29.3 µM
same,GI50,SNB-75,10.9 µM
same,GI50,U-251,16.4 µM
same,GI50,LOX IMVI,16.4 µM
same,GI50,Malme-3M,24.3 µM
same,GI50,M14,20.6 µM
same,GI50,UACC-257,19.9 µM
same,GI50,UACC-62,15.8 µM
same,GI50,IGROV-1,21.9 µM
same,GI50,OVCAR-3,16.9 µM
same,GI50,OVCAR-5,48.5 µM
same,GI50,SK-OV-3,21.9 µM
same,GI50,786-0,12.7 µM
same,GI50,A498,20.5 µM
same,GI50,CAKI-1,13.6 µM
same,GI50,RXF 393,16.1 µM
same,GI50,SN12C,20.2 µM
same,GI50,TK-10,17.1 µM
same,GI50,PC-3,22.2 µM
same,GI50,MCF7,5.5 µM
same,GI50,NCI/ADR-RES,36.1 µM
same,GI50,MDA-MB-231,21.5 µM
same,GI50,MDA-MB-435,15.5 µM
same,GI50,MDA-N,17.9 µM
same,GI50,T47D,20.7 µM
